Data on eleven molecules can be found in ChEMBL document CHEMBL4732101, “Novel quinolone-based potent and selective HDAC6 inhibitors: Synthesis, molecular modeling studies and biological investigation” (Eur J Med Chem, 2021).

T1 sequence (Q13547 whole entry, the tested form may be a part): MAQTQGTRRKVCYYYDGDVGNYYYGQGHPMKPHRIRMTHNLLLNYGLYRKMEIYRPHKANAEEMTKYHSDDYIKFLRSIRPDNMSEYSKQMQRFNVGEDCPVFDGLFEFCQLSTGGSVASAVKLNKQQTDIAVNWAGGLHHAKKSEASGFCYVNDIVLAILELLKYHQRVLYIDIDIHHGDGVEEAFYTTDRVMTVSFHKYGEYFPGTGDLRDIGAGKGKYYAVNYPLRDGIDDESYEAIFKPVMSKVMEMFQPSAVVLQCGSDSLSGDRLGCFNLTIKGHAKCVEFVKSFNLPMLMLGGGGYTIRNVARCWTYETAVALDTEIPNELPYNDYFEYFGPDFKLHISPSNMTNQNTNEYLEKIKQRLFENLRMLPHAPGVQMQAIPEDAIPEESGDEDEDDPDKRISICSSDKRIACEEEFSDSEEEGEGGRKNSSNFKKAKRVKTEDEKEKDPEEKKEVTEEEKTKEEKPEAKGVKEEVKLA

In one data set the target is T1, HDAC1 (histone deacetylase 1) (Homo sapiens, UniProt Q13547). Put plainly: Inhibition of recombinant human C-terminal FLAG/His-tagged HDAC1 (1 to 482 residues) expressed in Sf9 insect cells at 10 uM using Z-(Ac)Lys-AMC as substrate measured after 90 mins by fluorescence assay relative to control. Particulars: probe Z-(Ac)Lys-AMC. The procedure, abridged:
(§1)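 Incubated with inhibitor in DMSO and fluorogenic substrate Z-(Ac)Lys-AMC (126 µM, as added) for 90 min at 37 °C. Stopped with trichostatin A plus trypsin for 30 min at 37 °C; fluorescence read at ex 390/em 460 nm.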
With `O=C(NO)c1ccc(Cn2c(=O)c(O)c(-c3cccnc3)c3ccccc32)cc1`, the inhibition at 1.5 h, 10 µM was 36%.
On the same count and under the same terms, the same measure for `O=C(NO)c1ccc(COc2c(-c3ccccc3)c3ccccc3n(C3CCN(Cc4ccccc4)CC3)c2=O)cc1`: 46%.
Still for that read-out and setting: the same measure for `O=C(NO)c1ccc(COc2c(-c3ccccc3)c3ccccc3n(Cc3ccccc3)c2=O)cc1`: 76%; for `Cn1c(=O)c(OCc2ccc(C(=O)NO)cc2)c(-c2ccccc2)c2ccccc21`: 26%.

Another data set addresses T1, HDAC1 (histone deacetylase 1). In words: Inhibition of recombinant human C-terminal FLAG/His-tagged HDAC1 (1 to 482 residues) expressed in Sf9 insect cells at 50 uM using Z-(Ac)Lys-AMC as substrate measured after 90 mins by fluorescence assay relative to control. The settings on record: probe Z-(Ac)Lys-AMC. The method, boiled down: as §1
Regarding `O=C(NO)c1ccc(Cn2c(=O)c(O)c(-c3cccnc3)c3ccccc32)cc1`, the inhibition at 1.5 h, 50 µM was found to be 96%.
Same read-out and setting: as for `O=C(NO)c1ccc(COc2c(-c3ccccc3)c3ccccc3n(C3CCN(Cc4ccccc4)CC3)c2=O)cc1`, the figure is 79%; as for `O=C(NO)c1ccc(COc2c(-c3ccccc3)c3ccccc3n(Cc3ccccc3)c2=O)cc1`, 97%.
`Cn1c(=O)c(OCc2ccc(C(=O)NO)cc2)c(-c2ccccc2)c2ccccc21`: the inhibition at 1.5 h, 50 µM was 80%.

System in another data set: not listed separately
In words: Solubility of compound in pH 3 buffer at 250 uM measured after 24 hrs by HPLC/UV/DAD method. Type of data set: physicochemical. The settings on record: pH 3, 24 h. The procedure, abridged:
(§2)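 10 mM DMSO stock diluted to 250 µM (2.5% DMSO) in 50 mM acetic acid, pH 3.0, and shaken 24 h at 25 °C. For solubility, samples filtered, diluted 1:2, quantified by HPLC-UV at 254 nm against a standard. For stability, percent remaining taken as the 24 h peak area over the T0 peak area. Triplicate analyses averaged.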
`O=C(NO)c1ccc(COc2c(-c3ccccc3)c3ccccc3n(Cc3ccncc3)c2=O)cc1`: the solubility result is recorded as “Soluble”.

System in the next data set: not listed separately
Put plainly: Stability of compound in pH 3 buffer assessed as parent compound remaining at 250 uM measured after 24 hrs by HPLC/UV/DAD method. Type of data set: physicochemical. The settings on record: read-out: Stabilty. The procedure, abridged:
as §2
For the molecule `O=C(NO)c1ccc(COc2c(-c3ccccc3)c3ccccc3n(Cc3ccncc3)c2=O)cc1`, the remaining at 24 h, 250 µM is over 95%.

A further data set concerns the target T1, HDAC1 (histone deacetylase 1). Put plainly: Inhibition of recombinant human C-terminal FLAG/His-tagged HDAC1 (1 to 482 residues) expressed in Sf9 insect cells at 1 uM using Z-(Ac)Lys-AMC as substrate measured after 90 mins by fluorescence assay relative to control. Particulars: probe Z-(Ac)Lys-AMC. The procedure, abridged: as §1
For the molecule `O=C(NO)c1ccc(Cn2c(=O)c(O)c(-c3cccnc3)c3ccccc32)cc1`, the inhibition at 1.5 h, 1 µM was under 10%.
The same measure, in the same setting: as for `O=C(NO)c1ccc(COc2c(-c3ccccc3)c3ccccc3n(C3CCN(Cc4ccccc4)CC3)c2=O)cc1`, the figure is under 10%; as for `O=C(NO)c1ccc(COc2c(-c3ccccc3)c3ccccc3n(Cc3ccccc3)c2=O)cc1`, 17%.
Still for that read-out and setting: the same measure for `Cn1c(=O)c(OCc2ccc(C(=O)NO)cc2)c(-c2ccccc2)c2ccccc21`: under 10%.

Another data set concerns the target T2, Protein deacetylase HDAC6 (Homo sapiens, UniProt Q9UBN7).
T2 sequence (Q9UBN7 whole entry): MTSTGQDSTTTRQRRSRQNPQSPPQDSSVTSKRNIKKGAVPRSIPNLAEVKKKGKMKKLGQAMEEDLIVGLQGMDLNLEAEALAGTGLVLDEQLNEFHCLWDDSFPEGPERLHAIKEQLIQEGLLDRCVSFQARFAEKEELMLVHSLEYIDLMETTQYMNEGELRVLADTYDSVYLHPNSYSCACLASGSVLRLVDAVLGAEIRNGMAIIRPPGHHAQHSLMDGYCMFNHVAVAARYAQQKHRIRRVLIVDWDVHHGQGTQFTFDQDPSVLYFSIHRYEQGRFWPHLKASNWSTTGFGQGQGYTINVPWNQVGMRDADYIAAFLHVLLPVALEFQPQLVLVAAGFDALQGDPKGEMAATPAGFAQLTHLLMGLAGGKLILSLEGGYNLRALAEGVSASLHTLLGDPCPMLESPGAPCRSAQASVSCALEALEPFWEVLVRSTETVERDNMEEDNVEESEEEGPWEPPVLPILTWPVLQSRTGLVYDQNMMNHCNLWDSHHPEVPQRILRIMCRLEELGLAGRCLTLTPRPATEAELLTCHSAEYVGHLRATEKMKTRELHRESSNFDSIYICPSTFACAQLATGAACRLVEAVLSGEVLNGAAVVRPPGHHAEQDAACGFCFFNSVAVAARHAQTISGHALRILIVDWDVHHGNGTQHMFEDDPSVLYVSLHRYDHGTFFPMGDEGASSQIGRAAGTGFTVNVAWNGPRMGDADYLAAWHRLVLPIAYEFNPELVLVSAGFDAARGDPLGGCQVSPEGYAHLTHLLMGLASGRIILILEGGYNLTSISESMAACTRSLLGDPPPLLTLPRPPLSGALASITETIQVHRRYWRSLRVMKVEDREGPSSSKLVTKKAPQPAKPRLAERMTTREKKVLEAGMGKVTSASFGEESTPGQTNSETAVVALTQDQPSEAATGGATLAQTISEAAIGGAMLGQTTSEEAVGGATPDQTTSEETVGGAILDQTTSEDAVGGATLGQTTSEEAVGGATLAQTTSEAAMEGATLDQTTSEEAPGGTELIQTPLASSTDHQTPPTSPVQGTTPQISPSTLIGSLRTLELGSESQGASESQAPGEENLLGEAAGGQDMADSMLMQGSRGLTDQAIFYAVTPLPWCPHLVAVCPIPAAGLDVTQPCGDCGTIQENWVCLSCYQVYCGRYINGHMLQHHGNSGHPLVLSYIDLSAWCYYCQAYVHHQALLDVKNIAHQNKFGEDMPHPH
In words: Inhibition of recombinant human full length N-terminal GST-tagged HDAC6 expressed in baculovirus infected Sf9 cells using Z-(Ac)Lys-AMC as substrate measured after 90 mins by fluorescence assay.
Conditions: not given
On to `O=C(NO)c1ccc(Cn2c(=O)c(O)c(-c3cccnc3)c3ccccc32)cc1`, for which the IC50 was determined as 296 nM.
Same read-out and setting: the same measure for `O=C(NO)c1ccc(COc2c(-c3cccnc3)c3ccccc3n(Cc3ccncc3)c2=O)cc1`: 45.3 nM.
On the same count and under the same terms, the same measure for `O=C(NO)c1ccc(COc2c(-c3ccccc3)c3ccccc3n(C3CCN(Cc4ccccc4)CC3)c2=O)cc1`: 870 nM; for `O=C(NO)c1ccc(Cn2c(=O)c(O)c(-c3ccccc3)c3ccccc32)cc1`: 308 nM.
For the molecule `O=C(NO)c1ccc(Cn2c(=O)c(OCc3ccccc3)c(-c3ccccc3)c3ccccc32)cc1`, the IC50 is 84.5 nM.
On the same count and under the same terms, the same measure for `O=C(NO)c1ccc(COc2c(-c3ccccc3)c3ccccc3n(Cc3ccccc3)c2=O)cc1`: 176 nM.
Same read-out and setting: the same measure for `O=C(NO)c1ccc(COc2c(-c3cccnc3)c3ccccc3n(Cc3ccccc3)c2=O)cc1`: 25.6 nM.
With `O=C(NO)c1ccc(COc2c(-c3ccccc3)c3ccccc3n(Cc3ccncc3)c2=O)cc1`, the half-maximal inhibitory concentration (IC50) is 84.1 nM.
The same measure, in the same setting: the same measure for `Cn1c(=O)c(OCc2ccc(C(=O)NO)cc2)c(-c2ccccc2)c2ccccc21`: 519 nM; for `Cn1c(=O)c(OCc2ccc(C(=O)NO)cc2)c(-c2cccnc2)c2ccccc21`: 46 nM.
Same read-out and setting: the same measure for `C#CCn1c(=O)c(OCc2ccc(C(=O)NO)cc2)c(-c2ccccc2)c2ccccc21`: 82.3 nM.

The target of the next data set is T1, HDAC1 (histone deacetylase 1). In words: Inhibition of recombinant human C-terminal FLAG/His-tagged HDAC1 (1 to 482 residues) expressed in Sf9 insect cells at 25 uM using Z-(Ac)Lys-AMC as substrate measured after 90 mins by fluorescence assay relative to control. The settings on record: probe Z-(Ac)Lys-AMC. The method, boiled down: as §1
On to `O=C(NO)c1ccc(Cn2c(=O)c(O)c(-c3cccnc3)c3ccccc32)cc1`, for which the inhibition at 1.5 h, 25 µM stood at 82%.
For the molecule `O=C(NO)c1ccc(COc2c(-c3ccccc3)c3ccccc3n(C3CCN(Cc4ccccc4)CC3)c2=O)cc1`, the inhibition at 1.5 h, 25 µM was 67%.
As for `O=C(NO)c1ccc(COc2c(-c3ccccc3)c3ccccc3n(Cc3ccccc3)c2=O)cc1`, the inhibition at 1.5 h, 25 µM amounted to 93%.
Same read-out and setting: the same measure for `Cn1c(=O)c(OCc2ccc(C(=O)NO)cc2)c(-c2ccccc2)c2ccccc21`: 46%.

The target in the next data set is Histone deacetylase 1 (Homo sapiens, UniProt Q13547). Put plainly: Inhibition of recombinant human C-terminal FLAG/His-tagged HDAC1 (1 to 482 residues) expressed in Sf9 insect cells using Z-(Ac)Lys-AMC as substrate measured after 90 mins by fluorescence assay.
Chain of Histone deacetylase 1 (Q13547 whole entry, the tested form may be a part): as the sequence (Q13547 whole entry, the tested form may be a part) above
Conditions: not given
The method, boiled down: as §1
`O=C(NO)c1ccc(COc2c(-c3cccnc3)c3ccccc3n(Cc3ccncc3)c2=O)cc1`: the 50% inhibitory concentration (IC50) came to 1700 nM.
As to `O=C(NO)c1ccc(Cn2c(=O)c(O)c(-c3ccccc3)c3ccccc32)cc1`, the IC50 was found to be 11000 nM.
Still for that read-out and setting: as for `O=C(NO)c1ccc(Cn2c(=O)c(OCc3ccccc3)c(-c3ccccc3)c3ccccc32)cc1`, the figure is 5500 nM; as for `O=C(NO)c1ccc(COc2c(-c3cccnc3)c3ccccc3n(Cc3ccccc3)c2=O)cc1`, 2500 nM.
On the same count and under the same terms, the same measure for `O=C(NO)c1ccc(COc2c(-c3ccccc3)c3ccccc3n(Cc3ccncc3)c2=O)cc1`: 1200 nM.
Same read-out and setting: as for `Cn1c(=O)c(OCc2ccc(C(=O)NO)cc2)c(-c2cccnc2)c2ccccc21`, the figure is 5010 nM; as for `C#CCn1c(=O)c(OCc2ccc(C(=O)NO)cc2)c(-c2ccccc2)c2ccccc21`, 6100 nM.

Broadly, the inhibition is the relative decrease from the control value, in per cent. As usually defined, the IC50 is the point on the concentration scale where inhibition reaches its midpoint.
